Converted amounts (≈) assume the structure as drawn.
Tests used:
[1] = system: E. coli strains containing pET30a-eclrs; experiment: MIC upon overexpression of EcLeuRS; format: cell-based, Escherichia coli; conditions: induced by IPTG
Procedure, shortened: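 E. coli transformants carrying pET30a-eclrs, with the empty pET30a vector strain as control. Both were induced with 10 μM IPTG and tested by broth microdilution in Mueller Hinton broth (37°C, 24 h). MICs were read as the lowest concentration without visible growth and compared between the two strains.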

S. pneumoniae = experiment: Broth microdilution MIC, S. pneumoniae; format: cell-based; conditions: Streptococcus pneumoniae, 24 h, read-out: MIC, Bacteria, S. pneumoniae
Procedure, shortened: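 S. pneumoniae clinical isolate, from paediatric community-acquired pneumonia. CLSI M7-A7 broth microdilution in Mueller Hinton broth with 2.5% lysed sheep blood, inoculum about 2 × 10^8 CFU/mL. Serial test-compound dilutions, 37°C for 24 h. MIC was the lowest concentration suppressing visible growth.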

SpLeuRS T252R = target: T1, SpLeuRS T252R (Streptococcus pneumoniae serotype 4, UniProt Q97SS0, T252R); experiment: Aminoacylation by SpLeuRS T252R mutant; format: biochemical; conditions: 50 μM ZCL039
T1 sequence (Q97SS0 1-833 T252R): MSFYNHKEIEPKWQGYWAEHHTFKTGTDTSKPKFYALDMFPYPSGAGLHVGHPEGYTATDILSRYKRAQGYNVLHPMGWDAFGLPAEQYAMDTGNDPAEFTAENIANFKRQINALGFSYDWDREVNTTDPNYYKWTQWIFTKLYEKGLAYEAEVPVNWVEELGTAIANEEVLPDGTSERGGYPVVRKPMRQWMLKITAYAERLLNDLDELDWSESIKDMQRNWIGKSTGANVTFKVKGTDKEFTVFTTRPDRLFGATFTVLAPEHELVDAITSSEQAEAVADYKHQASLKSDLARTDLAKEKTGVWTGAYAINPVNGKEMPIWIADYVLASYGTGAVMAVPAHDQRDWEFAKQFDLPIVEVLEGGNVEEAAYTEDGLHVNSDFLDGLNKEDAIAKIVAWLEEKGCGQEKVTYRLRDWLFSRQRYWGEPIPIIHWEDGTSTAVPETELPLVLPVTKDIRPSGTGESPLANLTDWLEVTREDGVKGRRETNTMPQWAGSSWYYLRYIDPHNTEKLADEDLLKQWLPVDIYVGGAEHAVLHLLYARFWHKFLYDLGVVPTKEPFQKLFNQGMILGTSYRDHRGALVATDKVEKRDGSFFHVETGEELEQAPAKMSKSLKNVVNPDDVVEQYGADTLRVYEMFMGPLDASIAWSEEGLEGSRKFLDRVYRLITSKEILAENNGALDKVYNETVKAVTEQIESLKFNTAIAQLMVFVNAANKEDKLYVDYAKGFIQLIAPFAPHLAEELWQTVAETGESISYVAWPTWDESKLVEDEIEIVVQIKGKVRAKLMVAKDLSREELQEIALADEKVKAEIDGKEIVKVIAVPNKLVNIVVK
Procedure, shortened: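 Aminoacylation at 37°C, started with 4 mM ATP. Point mutants were made by site-directed mutagenesis. The MmLinker chimera has CP1 Lys226–Thr411 replaced by a nonapeptide. Means of three independent experiments.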

yeast cytosolic LeuRS = target: T2, yeast cytosolic LeuRS (Saccharomyces cerevisiae, UniProt P26637); experiment: Aminoacylation by yeast cytosolic LeuRS; format: biochemical; conditions: 100 μM ZCL039
T2 sequence (P26637 1-1090): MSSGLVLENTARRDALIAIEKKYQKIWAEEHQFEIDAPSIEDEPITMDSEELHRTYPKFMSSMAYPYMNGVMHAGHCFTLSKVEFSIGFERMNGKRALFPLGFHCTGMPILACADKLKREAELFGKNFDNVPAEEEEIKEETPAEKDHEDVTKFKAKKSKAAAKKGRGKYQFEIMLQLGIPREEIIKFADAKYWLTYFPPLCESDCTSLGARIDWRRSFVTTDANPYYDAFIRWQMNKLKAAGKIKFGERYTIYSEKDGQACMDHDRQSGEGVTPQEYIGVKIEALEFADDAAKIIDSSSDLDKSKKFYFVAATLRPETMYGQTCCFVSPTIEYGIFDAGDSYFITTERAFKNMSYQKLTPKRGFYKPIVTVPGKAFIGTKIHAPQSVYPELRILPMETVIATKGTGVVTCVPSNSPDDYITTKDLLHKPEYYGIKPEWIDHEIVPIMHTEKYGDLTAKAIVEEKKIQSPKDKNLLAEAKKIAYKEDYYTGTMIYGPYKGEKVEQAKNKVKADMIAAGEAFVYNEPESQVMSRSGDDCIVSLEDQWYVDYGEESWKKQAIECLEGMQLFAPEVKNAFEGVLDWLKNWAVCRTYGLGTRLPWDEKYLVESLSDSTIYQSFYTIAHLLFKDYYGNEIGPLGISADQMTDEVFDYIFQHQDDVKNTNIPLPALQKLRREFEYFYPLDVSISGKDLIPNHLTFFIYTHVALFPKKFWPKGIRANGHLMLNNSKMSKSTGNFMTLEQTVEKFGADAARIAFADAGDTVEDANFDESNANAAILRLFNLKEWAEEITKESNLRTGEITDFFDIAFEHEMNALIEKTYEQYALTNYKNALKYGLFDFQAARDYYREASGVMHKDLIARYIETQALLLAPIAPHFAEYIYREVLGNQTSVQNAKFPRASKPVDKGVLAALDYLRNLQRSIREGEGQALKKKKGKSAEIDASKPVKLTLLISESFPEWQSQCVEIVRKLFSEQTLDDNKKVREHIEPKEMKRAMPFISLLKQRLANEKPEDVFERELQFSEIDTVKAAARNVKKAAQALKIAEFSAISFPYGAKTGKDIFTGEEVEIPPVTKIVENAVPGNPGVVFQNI

OB1OCc2ccc(C(O)c3ccccc3)cc21 (stereo not shown) [ZCL039, [6-(1-phenyl-1-hydroxylmethyl)]-1,3-dihydro-1-hydroxy-2,1-benzoxaborole]
Increase in the MIC, pET30a-eclrs vs pET30a [1]: over 4 fold
MIC (S. pneumoniae): 5 µg/mL (≈ 20.8 µM)
Effect on synthetic activity of T252R mutant (SpLeuRS T252R): did not affect
Activity against yeast cytosolic LeuRS aminoacylation (yeast cytosolic LeuRS): little effect
